≈ marks a conversion by molar mass, not a printed value. Calls of active or inactive are those of the source. The rule behind the calls is not given here.
How the values were obtained:
[1] = test system: ACHN; assay: Cytotoxicity against human ACHN cells after 72 hrs by CCK8 assay; assay type: functional, cell-based
How it was run: (§1)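 Renal cancer lines ACHN, 786-O and OS-RC-2; cell viability read by CCK-8 assay, with sorafenib as positive control.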

[2] = test system: 786-0; assay: Cytotoxicity against human 786-O cells after 72 hrs by CCK8 assay; assay type: functional, cell-based; settings: 786-0, 72 h; how it was run: as §1
[3] = test system: OS-RC-2; assay: Cytotoxicity against human OS-RC2 cells after 72 hrs by CCK8 assay; assay type: functional, cell-based; settings: OS-RC-2, 72 h; how it was run: as §1
[4] = test system: HepG2; assay: Cytotoxicity against human HepG2 cells after 6 days by MTT assay; assay type: functional, cell-based; settings: HepG2, 144 h
How it was run: (§2)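 HepG-2 and SGC7901 cells; growth inhibition read by MTT method, with 5-fluorouracil as positive control.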

[5] = test system: SGC-7901; assay: Cytotoxicity against human SGC7901 cells after 6 days by MTT assay; assay type: functional, cell-based; settings: SGC-7901, 144 h; how it was run: as §2
[6] = test system: Escherichia coli; assay: Antimicrobial activity against Escherichia coli ATCC 25922 after 24 hrs by serial dilution method; assay type: functional; settings: ATCC 25922, 24 h
How it was run: (§3)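 Serial broth dilution in 96-well microtiter plates. Compounds and controls are dissolved in DMSO as stock. Bacteria are grown overnight at 37 °C, then diluted to 10^6 cfu/mL. E. coli and S. aureus are grown in Luria–Bertani broth. P. multocida and E. rhusiopathiae are grown in trypticase soy broth with 10% calf serum. Plates are incubated at 37 °C for 24 h and read at 630 nm.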

[7] = test system: Staphylococcus aureus; assay: Antimicrobial activity against Staphylococcus aureus subsp. aureus Rosenbach ATCC 25923 after 24 hrs by serial dilution method; assay type: functional; settings: Rosenbach ATCC 25923, 24 h; how it was run: as §3
[8] = test system: Erysipelothrix rhusiopathiae; assay: Antimicrobial activity against Erysipelothrix rhusiopathiae ATCC 19414 after 24 hrs by serial dilution method; assay type: functional; settings: ATCC 19414, 24 h; how it was run: as §3
[9] = test system: Pasteurella multocida; assay: Antimicrobial activity against Pasteurella multocida subsp. multocida ATCC 43137 after 24 hrs by serial dilution method; assay type: functional; settings: ATCC 43137, 24 h; how it was run: as §3
[10] = test system: ACHN; assay: Induction of apoptosis in human ACHN cells assessed as early apoptotic cells at 2 uM after 24 hrs by Annexin V-FITC/propidium iodide staining based flow cytometric method (reference value: 0%); assay type: functional
How it was run: (§4)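 ACHN cells are treated at 1, 2 and 4 μM for 24, 48 and 72 h. Cells are then double-stained with annexin V-FITC and propidium iodide and analysed by flow cytometry. Early apoptotic, late apoptotic, necrotic and viable fractions are quantified.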

[11] = test system: ACHN; assay: Induction of apoptosis in human ACHN cells assessed as viable cells at 2 uM after 24 hrs by Annexin V-FITC/propidium iodide staining based flow cytometric method (reference value: 100%); assay type: functional; settings: read-out: Activity; how it was run: as §4
[12] = test system: ACHN; assay: Cell cycle arrest in human ACHN cells at 1 to 4 uM after 24 to 72 hrs by propidium iodide staining based flow cytometric method; assay type: functional
[13] = test system: ACHN; assay: Induction of apoptosis in human ACHN cells assessed as viable cells at 1 uM after 24 hrs by Annexin V-FITC/propidium iodide staining based flow cytometric method (reference value: 100%); assay type: functional; settings: read-out: Activity; how it was run: as §4
[14] = test system: ACHN; assay: Induction of apoptosis in human ACHN cells assessed as early apoptotic cells at 1 uM after 24 hrs by Annexin V-FITC/propidium iodide staining based flow cytometric method (reference value: 0%); assay type: functional; how it was run: as §4
[15] = test system: ACHN; assay: Induction of apoptosis in human ACHN cells assessed as late apoptotic cells at 1 uM after 24 hrs by Annexin V-FITC/propidium iodide staining based flow cytometric method (reference value: 0%); assay type: functional; how it was run: as §4
[16] = test system: ACHN; assay: Induction of apoptosis in human ACHN cells assessed as necrotic cells at 1 uM after 24 hrs by Annexin V-FITC/propidium iodide staining based flow cytometric method (reference value: 0%); assay type: functional; how it was run: as §4
[17] = test system: ACHN; assay: Induction of apoptosis in human ACHN cells assessed as late apoptotic cells at 2 uM after 24 hrs by Annexin V-FITC/propidium iodide staining based flow cytometric method (reference value: 0%); assay type: functional; how it was run: as §4
[18] = test system: ACHN; assay: Induction of apoptosis in human ACHN cells assessed as necrotic cells at 2 uM after 24 hrs by Annexin V-FITC/propidium iodide staining based flow cytometric method (reference value: 0%); assay type: functional; how it was run: as §4
[19] = test system: ACHN; assay: Induction of apoptosis in human ACHN cells assessed as viable cells at 4 uM after 24 hrs by Annexin V-FITC/propidium iodide staining based flow cytometric method (reference value: 100%); assay type: functional; settings: read-out: Activity; how it was run: as §4
[20] = test system: ACHN; assay: Induction of apoptosis in human ACHN cells assessed as early apoptotic cells at 4 uM after 24 hrs by Annexin V-FITC/propidium iodide staining based flow cytometric method (reference value: 0%); assay type: functional; how it was run: as §4
[21] = test system: ACHN; assay: Induction of apoptosis in human ACHN cells assessed as late apoptotic cells at 4 uM after 24 hrs by Annexin V-FITC/propidium iodide staining based flow cytometric method (reference value: 0%); assay type: functional; how it was run: as §4
[22] = test system: ACHN; assay: Induction of apoptosis in human ACHN cells assessed as necrotic cells at 4 uM after 24 hrs by Annexin V-FITC/propidium iodide staining based flow cytometric method (reference value: 0%); assay type: functional; how it was run: as §4
[23] = test system: ACHN; assay: Induction of apoptosis in human ACHN cells assessed as viable cells at 1 uM after 48 hrs by Annexin V-FITC/propidium iodide staining based flow cytometric method (reference value: 100%); assay type: functional; settings: read-out: Activity; how it was run: as §4
[24] = test system: ACHN; assay: Induction of apoptosis in human ACHN cells assessed as early apoptotic cells at 1 uM after 48 hrs by Annexin V-FITC/propidium iodide staining based flow cytometric method (reference value: 0%); assay type: functional; how it was run: as §4
[25] = test system: ACHN; assay: Induction of apoptosis in human ACHN cells assessed as late apoptotic cells at 1 uM after 48 hrs by Annexin V-FITC/propidium iodide staining based flow cytometric method (reference value: 0%); assay type: functional; how it was run: as §4
[26] = test system: ACHN; assay: Induction of apoptosis in human ACHN cells assessed as necrotic cells at 1 uM after 48 hrs by Annexin V-FITC/propidium iodide staining based flow cytometric method (reference value: 0%); assay type: functional; how it was run: as §4
[27] = test system: ACHN; assay: Induction of apoptosis in human ACHN cells assessed as viable cells at 2 uM after 48 hrs by Annexin V-FITC/propidium iodide staining based flow cytometric method (reference value: 100%); assay type: functional; settings: read-out: Activity; how it was run: as §4
[28] = test system: ACHN; assay: Induction of apoptosis in human ACHN cells assessed as early apoptotic cells at 2 uM after 48 hrs by Annexin V-FITC/propidium iodide staining based flow cytometric method (reference value: 0%); assay type: functional; how it was run: as §4
[29] = test system: ACHN; assay: Induction of apoptosis in human ACHN cells assessed as late apoptotic cells at 2 uM after 48 hrs by Annexin V-FITC/propidium iodide staining based flow cytometric method (reference value: 0%); assay type: functional; how it was run: as §4
[30] = test system: ACHN; assay: Induction of apoptosis in human ACHN cells assessed as necrotic cells at 2 uM after 48 hrs by Annexin V-FITC/propidium iodide staining based flow cytometric method (reference value: 0%); assay type: functional; how it was run: as §4
[31] = test system: ACHN; assay: Induction of apoptosis in human ACHN cells assessed as viable cells at 4 uM after 48 hrs by Annexin V-FITC/propidium iodide staining based flow cytometric method (reference value: 100%); assay type: functional; settings: read-out: Activity; how it was run: as §4
[32] = test system: ACHN; assay: Induction of apoptosis in human ACHN cells assessed as early apoptotic cells at 4 uM after 48 hrs by Annexin V-FITC/propidium iodide staining based flow cytometric method (reference value: 0%); assay type: functional; how it was run: as §4
[33] = test system: ACHN; assay: Induction of apoptosis in human ACHN cells assessed as late apoptotic cells at 4 uM after 48 hrs by Annexin V-FITC/propidium iodide staining based flow cytometric method (reference value: 0%); assay type: functional; how it was run: as §4
[34] = test system: ACHN; assay: Induction of apoptosis in human ACHN cells assessed as necrotic cells at 4 uM after 48 hrs by Annexin V-FITC/propidium iodide staining based flow cytometric method (reference value: 0%); assay type: functional; how it was run: as §4
[35] = test system: ACHN; assay: Induction of apoptosis in human ACHN cells assessed as viable cells at 1 uM after 72 hrs by Annexin V-FITC/propidium iodide staining based flow cytometric method (reference value: 100%); assay type: functional; settings: read-out: Activity; how it was run: as §4
[36] = test system: ACHN; assay: Induction of apoptosis in human ACHN cells assessed as early apoptotic cells at 1 uM after 72 hrs by Annexin V-FITC/propidium iodide staining based flow cytometric method (reference value: 0%); assay type: functional; how it was run: as §4
[37] = test system: ACHN; assay: Induction of apoptosis in human ACHN cells assessed as late apoptotic cells at 1 uM after 72 hrs by Annexin V-FITC/propidium iodide staining based flow cytometric method (reference value: 0%); assay type: functional; how it was run: as §4
[38] = test system: ACHN; assay: Induction of apoptosis in human ACHN cells assessed as necrotic cells at 1 uM after 72 hrs by Annexin V-FITC/propidium iodide staining based flow cytometric method (reference value: 0%); assay type: functional; how it was run: as §4
[39] = test system: ACHN; assay: Induction of apoptosis in human ACHN cells assessed as viable cells at 2 uM after 72 hrs by Annexin V-FITC/propidium iodide staining based flow cytometric method (reference value: 100%); assay type: functional; settings: read-out: Activity; how it was run: as §4
[40] = test system: ACHN; assay: Induction of apoptosis in human ACHN cells assessed as early apoptotic cells at 2 uM after 72 hrs by Annexin V-FITC/propidium iodide staining based flow cytometric method (reference value: 0%); assay type: functional; how it was run: as §4
[41] = test system: ACHN; assay: Induction of apoptosis in human ACHN cells assessed as late apoptotic cells at 2 uM after 72 hrs by Annexin V-FITC/propidium iodide staining based flow cytometric method (reference value: 0%); assay type: functional; how it was run: as §4
[42] = test system: ACHN; assay: Induction of apoptosis in human ACHN cells assessed as necrotic cells at 2 uM after 72 hrs by Annexin V-FITC/propidium iodide staining based flow cytometric method (reference value: 0%); assay type: functional; how it was run: as §4
[43] = test system: ACHN; assay: Induction of apoptosis in human ACHN cells assessed as viable cells at 4 uM after 72 hrs by Annexin V-FITC/propidium iodide staining based flow cytometric method (reference value: 100%); assay type: functional; settings: read-out: Activity; how it was run: as §4
[44] = test system: ACHN; assay: Induction of apoptosis in human ACHN cells assessed as early apoptotic cells at 4 uM after 72 hrs by Annexin V-FITC/propidium iodide staining based flow cytometric method (reference value: 0%); assay type: functional; how it was run: as §4
[45] = test system: ACHN; assay: Induction of apoptosis in human ACHN cells assessed as late apoptotic cells at 4 uM after 72 hrs by Annexin V-FITC/propidium iodide staining based flow cytometric method (reference value: 0%); assay type: functional; how it was run: as §4
[46] = test system: ACHN; assay: Induction of apoptosis in human ACHN cells assessed as necrotic cells at 4 uM after 72 hrs by Annexin V-FITC/propidium iodide staining based flow cytometric method (reference value: 0%); assay type: functional; how it was run: as §4

C=C(C=O)[C@]1(O)C[C@@]2(C)C(=CC1=O)C=C[C@H](OC(=O)/C=C/C(C)=C/[C@@H](C)CC)[C@@H]2C
IC50 [1]: 4.3 µM
IC50 [2]: 2.5 µM
IC50 [3]: 3.7 µM
IC50 [4]: 1.4 µM
IC50 [5]: 1.4 µM
MIC [6]: > 100 µg/mL
MIC [7]: 1.5 µg/mL (≈ 3.64 µM)
MIC [8]: 13 µg/mL (≈ 31.5 µM)
MIC [9]: 13 µg/mL (≈ 31.5 µM)

O=c1[nH]cc(F)c(=O)[nH]1 [FLUOROURACIL]
IC50 [4]: 12 µM
IC50 [5]: 12 µM

C=C(/C=N/O)[C@]1(OC)C[C@@]2(C)C(=CC1=O)C=C[C@H](OC(=O)/C=C/C(C)=C/[C@@H](C)CC)[C@@H]2C
Activity [10]: 0.8%
viability at 2 µM [11]: 91.4%
IC50 [1]: 3.1 µM
IC50 [2]: 27 µM
IC50 [3]: > 50 µM
IC50 [4]: 5.9 µM
IC50 [5]: 17 µM
MIC [6]: > 100 µg/mL
MIC [7]: > 100 µg/mL
MIC [8]: > 100 µg/mL
MIC [9]: > 100 µg/mL
Activity [12]: inactive
viability at 1 µM [13]: 93.2%
Activity [14]: 0.6%
Activity [15]: 0.7%
Activity [16]: 5.5%
Activity [17]: 0.7%
Activity [18]: 7.2%
viability at 4 µM [19]: 76%
Activity [20]: 1.1%
Activity [21]: 1.1%
Activity [22]: 21.8%
viability at 1 µM [23]: 91.4%
Activity [24]: 1.3%
Activity [25]: 1.2%
Activity [26]: 6%
viability at 2 µM [27]: 87.1%
Activity [28]: 2.3%
Activity [29]: 1.3%
Activity [30]: 9.3%
viability at 4 µM [31]: 50%
Activity [32]: 19.2%
Activity [33]: 11.3%
Activity [34]: 19.5%
viability at 1 µM [35]: 90.8%
Activity [36]: 1.8%
Activity [37]: 1.1%
Activity [38]: 6.2%
viability at 2 µM [39]: 80.5%
Activity [40]: 6.8%
Activity [41]: 3.8%
Activity [42]: 9%
viability at 4 µM [43]: 6.9%
Activity [44]: 83.8%
Activity [45]: 8.5%
Activity [46]: 0.8%

Reference: ChEMBL document CHEMBL4145582, “Cytotoxic and Antibacterial Eremophilane Sesquiterpenes from the Marine-Derived Fungus Cochliobolus lunatus SCSIO41401” (J Nat Prod, 2018)
